Laboratory results reported in article PMC3576184 (Oncology Letters, 2012).
Entries after “also recorded” stand apart in the source; their conditions may differ. Marks after values point to notes of the source that are not given here.

What was measured:
[1] = system: vascular smooth muscle cells; conditions: via inhibition of Ras/MAPK signal pathway; cited from earlier work
rat neutrophils = conditions: through suppression of Akt and PLD activation; cited from earlier work
WEHI-3 cells = test: MTT viability assay in WEHI-3 cells; type: cell-based, murine
Method in brief: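 WEHI-3 murine myelomonocytic cells were grown in RPMI-1640 with 10% FBS, 2 mM L-glutamine, penicillin and streptomycin at 37°C, 5% CO2. About 2×10^4 cells/well were plated for 24 h. Test compound in DMSO was added at final 0.78–25 μM, with 0.1% DMSO as control. After 24 h, viability was read by MTT across three separate experiments.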

[2] = Cytotoxicity on normal human PBMCs; type: cell-based; conditions: normal human peripheral blood mononuclear cells (PBMCs)
WEHI-3 cell allograft = test: BALB/c mouse WEHI-3 allograft leukemia model; type: in vivo, BALB/c mice
Method in brief: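 30 BALB/c mice (6 weeks, 22–25 g) in five groups: 2-glycofurol vehicle; 1×10^7 WEHI-3 cells i.v.; test compound 100 mg/kg/day i.v. for 7 days; cells plus compound; or cells, then compound for 7 days. Weighed every 7 days; killed with CO2 at day 28, spleen and liver weighed. Blood leukocytes were red-cell-lysed, stained, and read by flow cytometry for surface markers including CD11b and CD45.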

[3] = Safety evaluation in BALB/c mice; type: in vivo; conditions: for BUN (blood urea nitrogen) / Body weight / Liver weight / Spleen weight / sGOT (serum glutamic-oxaloacetic transaminase) / sGPT (serum glutamic-pyruvic transaminase) / ALB (albumin) / LDH (lactate dehydrogenase) / PRO (total protein): mean ± SD, n=6; for ALB (albumin) / LDH (lactate dehydrogenase) / PRO (total protein): blood
Method in brief: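 30 BALB/c mice in five groups received i.v. PBS, 2-glycofurol solvent, or test compound at 5, 50 or 100 mg/kg/day for 7 days. Mice were killed with CO2 at day 7. Body, liver and spleen weights were recorded. Blood was assayed for LDH, albumin, total protein, sGPT, sGOT and BUN. Spleen and liver went to histopathology. Groups were compared with controls by Student's t-test.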

HL-60 cells = conditions: cited from earlier work
[4] = 100 mg/kg, flow cytometry, vs leukemia group
[5] = 5 mg/kg i.v. once daily for 7 days
[6] = 50 mg/kg i.v. once daily for 7 days
[7] = 100 mg/kg i.v. once daily for 7 days

SMILES: O=Cc1ccccc1OCc1ccccc1 [2-benzyloxybenzaldehyde]
- effect on cell proliferation [1]: exhibited antiproliferative effects
- superoxide anion generation (rat neutrophils): inhibits superoxide anion generation

SMILES: COc1cccc(COc2ccccc2C=O)c1 [CCY-1a-E2, 2-[(3-methoxybenzyl)oxy]benzaldehyde]
- IC50 (WEHI-3 cells; Mus musculus, WEHI-3, 24 h, read-out: IC50 (cell viability, MTT)): 5 µM
- percentage of viable cells (WEHI-3 cells; WEHI-3 cells, 0.78-25 μM, 24 h, MTT): decreased the percentage of viable cells in a concentration-dependent manner
- IC50 [2]: > 20 µM
- level of CD11b on leukocytes (WEHI-3 cell allograft; [4]): significantly decreased
- level of CD45 on leukocytes (WEHI-3 cell allograft; [4]): significantly decreased
- Liver weight (WEHI-3 cell allograft; 100 mg/kg/day i.v. 7 days, day 28): significantly different; also recorded: inhibited the spleen and liver growth
- body weight vs control mice (WEHI-3 cell allograft; CCY-1a-E2 100 mg/kg group (no WEHI-3 cells), i.v. 7 days, up to day 28): not significantly decreased
- infiltration of immature myeloblastic cells into the splenic red pulp (histopathology) (WEHI-3 cell allograft; treated leukemic mice vs untreated leukemia group, data not shown): eliminated
- BUN (blood urea nitrogen) [3, 5]: 30.33 ± 5.02 mg/dL
- Body weight [3, 5]: 28.42±1.13^a g
- Liver weight [3, 5]: 4.42±0.47 g/100 g body weight
- Spleen weight [3, 5]: 0.35±0.06 g/100 g body weight
- sGOT (serum glutamic-oxaloacetic transaminase) [3, 5]: 105.83±22.16 U/l
- sGPT (serum glutamic-pyruvic transaminase) [3, 5]: 41.83±8.94 U/l
- BUN (blood urea nitrogen) [3, 6]: 26.17 ± 2.42 mg/dL
- Body weight [3, 6]: 28.88±1.52^a g
- Liver weight [3, 6]: 4.18±0.33 g/100 g body weight
- Spleen weight [3, 6]: 0.31±0.06 g/100 g body weight
- sGOT (serum glutamic-oxaloacetic transaminase) [3, 6]: 79.98±26.10 U/l
- sGPT (serum glutamic-pyruvic transaminase) [3, 6]: 43.92±16.02 U/l
- BUN (blood urea nitrogen) [3, 7]: 28.92 ± 2.20 mg/dL
- Body weight [3, 7]: 28.90±0.51^a g
- Liver weight [3, 7]: 4.17±0.26 g/100 g body weight
- Spleen weight [3, 7]: 0.37±0.04 g/100 g body weight
- sGOT (serum glutamic-oxaloacetic transaminase) [3, 7]: 115.12±15.08 U/l
- sGPT (serum glutamic-pyruvic transaminase) [3, 7]: 41.83±10.02 U/l
- sGPT and sGOT levels vs normal range ([3]; 5, 50 and 100 mg/kg i.v. for 7 days): within the normal value range
- histopathology of spleen and liver ([3]; 5, 50 and 100 mg/kg, vs vehicle-treated controls, data not shown): No significant microscopic aberrations
- ALB (albumin) [3, 5]: 1.58 ± 0.38 g/dL
- LDH (lactate dehydrogenase) [3, 5]: 298.00±62.22 U/l
- PRO (total protein) [3, 5]: 3.68 ± 0.60 g/dL
- ALB (albumin) [3, 6]: 1.73 ± 0.26 g/dL
- LDH (lactate dehydrogenase) [3, 6]: 244.83±46.99 U/l
- PRO (total protein) [3, 6]: 4.06 ± 0.58 g/dL
- ALB (albumin) [3, 7]: 1.84 ± 0.13 g/dL
- LDH (lactate dehydrogenase) [3, 7]: 270.83±42.09 U/l
- PRO (total protein) [3, 7]: 4.77 ± 0.46 g/dL
- apoptosis (HL-60 cells): induced cell apoptosis
- cell cycle effect (HL-60 cells): induced G2/M phase arrest
- percentage of viable cells (HL-60 cells): decreased the percentage of viable cells
